Laboratory results: ChEMBL document CHEMBL4689842, “EUbOPEN Chemogenomics Library wave 1” (2021)

Test system: Fibroblast
Test: Multiplex assay against human fibroblast
Assay type: toxicity, cell-based
In short: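 Values for tubulin, mitochondrial-mass and membrane-permeability phenotypes are per cents of cells with healthy nuclei. These cells were identified by CellPathfinder machine-learning gating of live cells that had been stained at seeding with Hoechst33342, BioTracker Green Microtubule Cytoskeleton Dye, MitoTracker Red and Annexin V Alexa Fluor 680 and imaged on a CQ1 microscope at 37°C and 5% CO2 after compound addition. The gating first set Hoechst high-intensity objects apart from normal cells, then split normal cells into healthy, pyknosed or fragmented nuclei, and pyknosed cells into mitotic or apoptotic.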

[1] = 12 h, 1 µM, compound concentration 1 uM, replicate 1
[2] = 12 h, 1 µM, compound concentration 1 uM, replicate 2
[3] = 12 h, 10 µM, compound concentration 10 uM, replicate 1
[4] = 12 h, 10 µM, compound concentration 10 uM, replicate 2
[5] = 24 h, 1 µM, compound concentration 1 uM, replicate 1
[6] = 24 h, 1 µM, compound concentration 1 uM, replicate 2
[7] = 24 h, 10 µM, compound concentration 10 uM, replicate 1
[8] = 24 h, 10 µM, compound concentration 10 uM, replicate 2

CCN1CCN(c2ccc(Nc3cc(N(C)C(=O)Nc4c(Cl)c(OC)cc(OC)c4Cl)ncn3)cc2)CC1 [INFIGRATINIB]
Population Apoptotic (%) [1]: 55%
Population Fragmented Nuclei (%) [1]: 28%
Population Healthy Nuclei (%) [1]: 43%
Population Hoechst High Intensity Objects (%) [1]: 24%
Population Membrane Permeable-Phenotype (%) [1]: 2%
Population Mitochondria Different-Phenotype (%) [1]: 12%
Population Mitotic Cells (%) [1]: 44%
Population Normal (%) [1]: 75%
Population Pyknosed Nuclei (%) [1]: 27%
Population Tubulin-Different-Phenotype (%) [1]: 23%
Total Cell Count [1]: 322
Population Apoptotic (%) [2]: 77%
Population Fragmented Nuclei (%) [2]: 63%
Population Healthy Nuclei (%) [2]: 20%
Population Hoechst High Intensity Objects (%) [2]: 38%
Population Membrane Permeable-Phenotype (%) [2]: 18%
Population Mitochondria Different-Phenotype (%) [2]: 27%
Population Mitotic Cells (%) [2]: 22%
Population Normal (%) [2]: 61%
Population Pyknosed Nuclei (%) [2]: 16%
Population Tubulin-Different-Phenotype (%) [2]: 45%
Total Cell Count [2]: 89
Population Apoptotic (%) [3]: 61%
Population Fragmented Nuclei (%) [3]: 31%
Population Healthy Nuclei (%) [3]: 55%
Population Hoechst High Intensity Objects (%) [3]: 13%
Population Membrane Permeable-Phenotype (%) [3]: 5%
Population Mitotic Cells (%) [3]: 38%
Population Normal (%) [3]: 86%
Population Tubulin-Different-Phenotype (%) [3]: 3%
Total Cell Count [3]: 195
Population Apoptotic (%) [4]: 75%
Population Fragmented Nuclei (%) [4]: 60%
Population Healthy Nuclei (%) [4]: 26%
Population Hoechst High Intensity Objects (%) [4]: 34%
Population Membrane Permeable-Phenotype (%) [4]: 17%
Population Mitochondria Different-Phenotype (%) [4]: 5%
Population Mitotic Cells (%) [4]: 25%
Population Normal (%) [4]: 65%
Population Pyknosed Nuclei (%) [4]: 12%
Population Tubulin-Different-Phenotype (%) [4]: 11%
Total Cell Count [4]: 98
Population Apoptotic (%) [5]: 60%
Population Fragmented Nuclei (%) [5]: 15%
Population Healthy Nuclei (%) [5]: 44%
Population Hoechst High Intensity Objects (%) [5]: 36%
Population Membrane Permeable-Phenotype (%) [5]: 4%
Population Mitochondria Different-Phenotype (%) [5]: 29%
Population Mitotic Cells (%) [5]: 40%
Population Normal (%) [5]: 63%
Population Pyknosed Nuclei (%) [5]: 39%
Population Tubulin-Different-Phenotype (%) [5]: 40%
Total Cell Count [5]: 259
Population Apoptotic (%) [6]: 66%
Population Fragmented Nuclei (%) [6]: 60%
Population Healthy Nuclei (%) [6]: 27%
Population Hoechst High Intensity Objects (%) [6]: 46%
Population Membrane Permeable-Phenotype (%) [6]: 0%
Population Mitochondria Different-Phenotype (%) [6]: 23%
Population Mitotic Cells (%) [6]: 33%
Population Normal (%) [6]: 53%
Population Pyknosed Nuclei (%) [6]: 12%
Population Tubulin-Different-Phenotype (%) [6]: 38%
Total Cell Count [6]: 90
Population Apoptotic (%) [7]: 68%
Population Fragmented Nuclei (%) [7]: 26%
Population Healthy Nuclei (%) [7]: 61%
Population Hoechst High Intensity Objects (%) [7]: 15%
Population Mitochondria Different-Phenotype (%) [7]: 3%
Population Mitotic Cells (%) [7]: 31%
Population Normal (%) [7]: 84%
Population Pyknosed Nuclei (%) [7]: 11%
Population Tubulin-Different-Phenotype (%) [7]: 3%
Total Cell Count [7]: 191
Population Apoptotic (%) [8]: 100%
Population Fragmented Nuclei (%) [8]: 56%
Population Healthy Nuclei (%) [8]: 32%
Population Hoechst High Intensity Objects (%) [8]: 34%
Population Membrane Permeable-Phenotype (%) [8]: 9%
Population Mitochondria Different-Phenotype (%) [8]: 9%
Population Mitotic Cells (%) [8]: 0%
Population Normal (%) [8]: 65%
Population Pyknosed Nuclei (%) [8]: 10%
Population Tubulin-Different-Phenotype (%) [8]: 9%
Total Cell Count [8]: 99
